According to ChEMBL document CHEMBL1125755, “Synthesis and structure-activity relationships of benzo[b]thienylallylamine antimycotics” (1991):
Converted amounts (≈) assume the structure as drawn.

How the values were obtained:
Trichophyton benhamiae [1] = experiment: Evaluated in vitro for the minimum inhibitory concentration against Trichophyton mentagrophytes; assay type: functional, Arthroderma benhamiae
Outline: (§1)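 Dermatophytes were tested in glass tubes of Sabouraud's dextrose broth (pH 6.5) against DMSO-dissolved compounds serially diluted in the medium. Inoculum was taken by spatula from 21-day Kimming agar cultures grown at 30 °C. Incubation was 7 days at 30 °C. MIC was the lowest concentration showing no macroscopic fungal growth.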

Candida parapsilosis [2] = experiment: Evaluated in vitro for the minimum inhibitory concentration against Candida parapsilosis 39.; assay type: functional; settings: Lodderomyces parapsilosis
Outline: (§2)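 Yeast tube dilution in malt extract broth (pH 4.8), with compounds in DMSO serially diluted in the medium. Inoculum was blastospores from about 30-h shaken cultures in yeast nitrogen base at 37 °C. Growth was read after 48 h at 30 °C. MIC was the lowest concentration without macroscopically visible growth.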

Sporothrix schenckii [3] = experiment: Evaluated in vitro for the minimum inhibitory concentration against Sporothrix schenckii.
Microsporum canis [4] = experiment: Evaluated in vitro for the minimum inhibitory concentration against Microsporum canis.; assay type: functional; outline: as §1
Aspergillus fumigatus [5] = experiment: Evaluated in vitro for the minimum inhibitory concentration against Aspergillus fumigatus.
Candida albicans [6] = experiment: Evaluated in vitro for the minimum inhibitory concentration against Candida albicans 124; assay type: functional; outline: as §2
Candida albicans [7] = experiment: In vitro minimum inhibitory concentration which is the lowest concentration at which no signs of fungal growth were detected against Candida albicans 124; assay type: functional; outline: as §2
Sporothrix schenckii [8] = experiment: In vitro minimum inhibitory concentration which is the lowest concentration at which no signs of fungal growth were detected against Sporothrix schenckii
Aspergillus fumigatus [9] = experiment: In vitro minimum inhibitory concentration which is the lowest concentration at which no signs of fungal growth were detected against Aspergillus fumigatus.
Trichophyton benhamiae [10] = experiment: In vitro minimum inhibitory concentration which is the lowest concentration at which no signs of fungal growth were detected against Trichophyton mentagrophytes.; assay type: functional, Arthroderma benhamiae; outline: as §1
Candida parapsilosis [11] = experiment: In vitro minimum inhibitory concentration which is the lowest concentration at which no signs of fungal growth were detected against Candida parapsilosis 39.; assay type: functional; settings: Lodderomyces parapsilosis; outline: as §2
Microsporum canis [12] = experiment: In vitro minimum inhibitory concentration which is the lowest concentration at which no signs of fungal growth were detected against Microsporum canis.; assay type: functional; outline: as §1
Aspergillus fumigatus [13] = experiment: In vitro minimum inhibitory concentration which is the lowest concentration at which no signs of fungal growth were detected against Aspergillus fumigatus
Candida parapsilosis [14] = experiment: In vitro minimum inhibitory concentration at which no signs of fungal growth were detected against laboratory adapted strains of Candida parapsilosis.; assay type: functional; settings: Lodderomyces parapsilosis
Outline: (§3)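 Yeast blastospores taken from shaken cultures about 30 h old, grown at 37 °C in yeast nitrogen base. Tube dilution used malt extract broth (pH 4.8); compounds were dissolved in DMSO and serially diluted in medium. Incubated at 30 °C and read after 48 h. MIC is the lowest concentration with no macroscopic growth.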

Aspergillus fumigatus [15] = experiment: In vitro minimum inhibitory concentration at which no signs of fungal growth were detected against laboratory adapted strains of Aspergillus fumigatus.; assay type: functional
Outline: (§4)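 Inoculum of filamentous fungi harvested from 21-day-old Kimming agar cultures grown at 30 °C. Broth dilution in glass tubes with Sabouraud's dextrose broth (pH 6.5); compounds dissolved in DMSO and serially diluted in medium. Incubation at 30 °C, read after 72 h. MIC taken as the lowest concentration with no macroscopically visible growth.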

Arthrodermataceae [16] = experiment: In vitro minimum inhibitory concentration at which no signs of fungal growth were detected against clinical isolated strains of dermatophytes.; assay type: functional; outline: as §1
Candida albicans [17] = experiment: In vitro minimum inhibitory concentration at which no signs of fungal growth were detected against clinical isolated strains of Candida albicans.; assay type: functional; outline: as §2
[18] = test system: Scopulariopsis brevicaulis; experiment: In vitro minimum inhibitory concentration at which no signs of fungal growth were detected against laboratory adapted strains of Scopulariopsis brevicaulis.; assay type: functional
Outline: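 Inoculum of this mould harvested from 21-day-old Kimming agar cultures grown at 30 °C. Compounds dissolved in DMSO and serially diluted in broth in glass tubes. Incubated at 30 °C and read after 72 h. MIC is the lowest concentration with no macroscopically detectable growth.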

Aspergillus niger = experiment: In vitro minimum inhibitory concentration at which no signs of fungal growth were detected against laboratory adapted strains of Aspergillus niger.; assay type: functional; outline: as §4
Nakaseomyces glabratus = experiment: In vitro minimum inhibitory concentration at which no signs of fungal growth were detected against laboratory adapted strains of Torulopsis glabrata.; assay type: functional; outline: as §3
Arthrodermataceae [19] = experiment: In vitro minimum inhibitory concentration at which no signs of fungal growth were detected against laboratory adapted strains of dermatophytes.; assay type: functional
Outline: (§5)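 Sabouraud's dextrose broth (pH 6.5) in glass tubes; compounds dissolved in DMSO and serially diluted with medium. Incubated at 30 °C and read after 7 days. MIC is the lowest concentration with no macroscopically visible fungal growth.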

Sporothrix schenckii [20] = experiment: In vitro minimum inhibitory concentration at which no signs of fungal growth were detected against laboratory adapted strains of Sporotrix schenck ii.; assay type: functional; outline: as §5
Candida albicans [21] = experiment: In vitro minimum inhibitory concentration at which no signs of fungal growth were detected against laboratory adapted strains of Candida albicans.; assay type: functional; outline: as §3

| SMILES | MIC (Trichophyton benhamiae [1]) [µg/mL] | MIC (Candida parapsilosis [2]) [µg/mL] | MIC (Sporothrix schenckii [3]) [µg/mL] | MIC (Microsporum canis [4]) [µg/mL] | MIC (Aspergillus fumigatus [5]) [µg/mL] | MIC (Candida albicans [6]) [µg/mL] | also measured |
| --- | --- | --- | --- | --- | --- | --- | --- |
| CN(C/C=C/C#CC(C)(C)C)Cc1cccc2c(F)csc12.Cl | 0.0008 | 0.1 | 0.05 | 0.0015 | 0.1 | 0.8 |  |
| CN(C/C=C/C#CC(C)(C)C)Cc1cccc2sc(Cl)cc12.Cl | 0.006 | 0.2 | 6.25 | 0.006 | 0.2 | 25 |  |
| CN(C/C=C/C#CC(C)(C)C)Cc1cccc2c(C=O)csc12 |  |  |  |  |  |  | MIC (Candida albicans [7]): 6.25 µg/mL (≈ 19.2 µM); MIC (Sporothrix schenckii [8]): 1.56 µg/mL (≈ 4.79 µM); MIC (Aspergillus fumigatus [9]): 0.4 µg/mL (≈ 1.23 µM); MIC (Trichophyton benhamiae [10]): 0.05 µg/mL (≈ 0.154 µM); MIC (Candida parapsilosis [11]): 0.4 µg/mL (≈ 1.23 µM); MIC (Microsporum canis [12]): 0.02 µg/mL (≈ 0.0614 µM) |
| CN(C/C=C/C#CC(C)(C)C)Cc1csc2c(Cl)cccc12.Cl | 0.02 | 1.56 | > 100 | 0.05 | 0.8 | 25 |  |
| CN(C/C=C/C#CC(C)(C)C)Cc1cccc2c(C#N)csc12.Cl |  |  |  |  |  |  | MIC (Candida albicans [7]): 3.13 µg/mL; MIC (Sporothrix schenckii [8]): 0.4 µg/mL; MIC (Aspergillus fumigatus [9]): 3.13 µg/mL; MIC (Trichophyton benhamiae [10]): 0.02 µg/mL; MIC (Candida parapsilosis [11]): 0.2 µg/mL; MIC (Microsporum canis [12]): 0.01 µg/mL |
| CN(C/C=C/C#CC(C)(C)C)Cc1cccc2ccsc12.Cl | 0.006 | 0.8 | 0.1 | 0.01 | 0.2 | 25 |  |
| CN(C/C=C/C#CC(C)(C)C)Cc1csc2ccccc12.Cl | 0.01 | 3.13 | 3.13 | 0.02 | 0.8 | 100 |  |
| CN(C/C=C/C#CC(C)(C)C)Cc1cccc2c(C(F)(F)F)csc12.Cl | 0.05 | 1.56 | 50 | 0.1 | 12.5 | 3.13 |  |
| CN(C/C=C/C#CC(C)(C)C)Cc1cccc2sccc12.Cl | 0.006 | 1.56 | 0.8 | 0.01 | 0.4 | 50 |  |
| CN(C/C=C/C#CC(C)(C)C)Cc1cccc2cc(F)sc12.Cl | 0.006 |  | 3.13 | 0.01 | 0.05 | 25 | MIC (Candida parapsilosis [11]): 6.25 µg/mL |
| CN(C/C=C/C#CC(C)(C)C)Cc1ccc2sccc2c1 | 0.4 (≈ 1.34 µM) | 100 (≈ 336 µM) | > 200 | 1.56 (≈ 5.24 µM) | 1.56 (≈ 5.24 µM) | 200 (≈ 672 µM) |  |
| CN(C/C=C/C#CC(C)(C)C)Cc1ccc(Cl)c2ccsc12.Cl | 0.1 | 0.8 | > 200 | 0.4 | > 200 | 100 |  |
| CN(C/C=C/C#CC(C)(C)C)Cc1cc2ccccc2s1 | > 100 | > 200 | > 100 | > 100 |  | > 200 |  |
| CSc1csc2c(CN(C)C/C=C/C#CC(C)(C)C)cccc12.Cl | 0.02 | 0.8 | > 200 | 0.1 | 6.25 | 6.25 |  |
| Cc1csc2c(CN(C)C/C=C/C#CC(C)(C)C)cccc12.Cl | 0.006 | 0.4 | 0.1 | 0.006 | 0.4 | 3.13 |  |
| CN(C/C=C/C#CC(C)(C)C)Cc1c(Cl)sc2ccccc12 | 0.1 (≈ 0.301 µM) | 6.25 (≈ 18.8 µM) | > 200 | 0.1 (≈ 0.301 µM) | > 200 | > 200 |  |
| CN(C/C=C/C#CC(C)(C)C)Cc1cccc2cc(Cl)sc12.Cl | 0.01 | 0.8 | > 100 | 0.01 | > 100 | > 100 |  |
| CN(C/C=C/C#CC(C)(C)C)Cc1csc2ccc(Cl)cc12 | 0.006 (≈ 0.0181 µM) | 0.4 (≈ 1.21 µM) | 3.13 (≈ 9.43 µM) | 0.006 (≈ 0.0181 µM) |  | 12.5 (≈ 37.7 µM) | MIC (Aspergillus fumigatus [13]): 0.4 µg/mL (≈ 1.21 µM) |
| CN(C/C=C/C#CC(C)(C)C)Cc1cc(Cl)cc2ccsc12.Cl | 0.05 | 0.2 | > 200 | 0.1 | 3.13 | > 200 |  |
| CN(C/C=C/C#CC(C)(C)C)Cc1cccc2scc(Cl)c12.Cl | 0.05 | 6.25 | 25 | 0.1 | 0.8 | 50 |  |
| CN(C/C=C/C#CC(C)(C)C)Cc1cccc2c(Br)csc12.Cl |  |  |  |  |  |  | MIC (Candida albicans [7]): 0.8 µg/mL; MIC (Sporothrix schenckii [8]): 0.4 µg/mL; MIC (Aspergillus fumigatus [9]): 0.8 µg/mL; MIC (Trichophyton benhamiae [10]): 0.006 µg/mL; MIC (Candida parapsilosis [11]): 0.2 µg/mL; MIC (Microsporum canis [12]): 0.006 µg/mL |
| CN(C/C=C/C#CC(C)(C)C)Cc1cccc2c(Cl)csc12.Cl | 0.0015 | 0.1 | 0.1 | 0.003 | 0.2 | 0.8 | MIC (Candida parapsilosis [14]): 0.02 µg/mL; MIC (Aspergillus fumigatus [15]): 0.05 µg/mL; MIC (Arthrodermataceae [16]): 0.02 µg/mL; MIC (Candida albicans [17]): 3.13 µg/mL; MIC [18]: 0.05 µg/mL; MIC (Aspergillus niger): 0.02 µg/mL; MIC (Nakaseomyces glabratus): > 100 µg/mL; MIC (Arthrodermataceae [19]): 0.003 µg/mL; MIC (Sporothrix schenckii [20]): 0.1 µg/mL; MIC (Candida albicans [21]): 0.4 µg/mL |
